Data taken from ChEMBL document CHEMBL4689842, “EUbOPEN Chemogenomics Library wave 1” (2021).

System: HEK-293T
Test: Multiplex assay against HEK293T;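 as to Population Tubulin-Different-Phenotype (%): share of the cells with healthy nuclei that show this phenotype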
Assay type: toxicity, cell-based
Conditions: human
Method in brief: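 Cells stained live at seeding with Hoechst33342, BioTracker Green Microtubule Cytoskeleton Dye, MitoTracker Red and Annexin V Alexa Fluor 680 were imaged on a CQ1 microscope at 37°C and 5% CO2 after compound addition. Their classification by CellPathfinder machine-learning gating ran from Hoechst high-intensity objects versus normal cells, to healthy, pyknosed or fragmented nuclei among normal cells, to mitotic or apoptotic among pyknosed cells. Tubulin, mitochondrial-mass and membrane-permeability phenotypes are per cents of healthy-nucleus cells.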

[1] = 12 h, 1 µM, compound concentration 1 uM, replicate 1
[2] = 12 h, 1 µM, compound concentration 1 uM, replicate 2
[3] = 12 h, 10 µM, compound concentration 10 uM, replicate 1
[4] = 12 h, 10 µM, compound concentration 10 uM, replicate 2
[5] = 24 h, 1 µM, compound concentration 1 uM, replicate 1
[6] = 24 h, 1 µM, compound concentration 1 uM, replicate 2
[7] = 24 h, 10 µM, compound concentration 10 uM, replicate 1
[8] = 24 h, 10 µM, compound concentration 10 uM, replicate 2
[9] = 48 h, 1 µM, compound concentration 1 uM, replicate 1
[10] = 48 h, 1 µM, compound concentration 1 uM, replicate 2
[11] = 48 h, 10 µM, compound concentration 10 uM, replicate 1
[12] = 48 h, 10 µM, compound concentration 10 uM, replicate 2

CCN1CCN(c2ccc(Nc3cc(N(C)C(=O)Nc4c(Cl)c(OC)cc(OC)c4Cl)ncn3)cc2)CC1 [INFIGRATINIB]
Population Apoptotic (%) [1]: 26%
Population Fragmented Nuclei (%) [1]: 18%
Population Healthy Nuclei (%) [1]: 37%
Population Hoechst High Intensity Objects (%) [1]: 19%
Population Membrane Permeable-Phenotype (%) [1]: 18%
Population Mitochondria Different-Phenotype (%) [1]: 14%
Population Mitotic Cells (%) [1]: 73%
Population Normal (%) [1]: 80%
Population Pyknosed Nuclei (%) [1]: 44%
Population Tubulin-Different-Phenotype (%) [1]: 52%
Total Cell Count [1]: 470
Population Apoptotic (%) [2]: 14%
Population Fragmented Nuclei (%) [2]: 4%
Population Healthy Nuclei (%) [2]: 84%
Population Hoechst High Intensity Objects (%) [2]: 3%
Population Membrane Permeable-Phenotype (%) [2]: 6%
Population Mitochondria Different-Phenotype (%) [2]: 27%
Population Mitotic Cells (%) [2]: 85%
Population Normal (%) [2]: 96%
Population Pyknosed Nuclei (%) [2]: 11%
Population Tubulin-Different-Phenotype (%) [2]: 81%
Total Cell Count [2]: 1084
Population Apoptotic (%) [3]: 18%
Population Fragmented Nuclei (%) [3]: 19%
Population Healthy Nuclei (%) [3]: 56%
Population Hoechst High Intensity Objects (%) [3]: 14%
Population Membrane Permeable-Phenotype (%) [3]: 7%
Population Mitochondria Different-Phenotype (%) [3]: 10%
Population Mitotic Cells (%) [3]: 81%
Population Normal (%) [3]: 85%
Population Pyknosed Nuclei (%) [3]: 23%
Population Tubulin-Different-Phenotype (%) [3]: 13%
Total Cell Count [3]: 527
Population Apoptotic (%) [4]: 9%
Population Fragmented Nuclei (%) [4]: 7%
Population Healthy Nuclei (%) [4]: 87%
Population Hoechst High Intensity Objects (%) [4]: 2%
Population Membrane Permeable-Phenotype (%) [4]: 5%
Population Mitochondria Different-Phenotype (%) [4]: 11%
Population Mitotic Cells (%) [4]: 90%
Population Normal (%) [4]: 97%
Population Pyknosed Nuclei (%) [4]: 5%
Population Tubulin-Different-Phenotype (%) [4]: 24%
Total Cell Count [4]: 1732
Population Apoptotic (%) [5]: 37%
Population Fragmented Nuclei (%) [5]: 16%
Population Healthy Nuclei (%) [5]: 60%
Population Hoechst High Intensity Objects (%) [5]: 19%
Population Membrane Permeable-Phenotype (%) [5]: 10%
Population Mitochondria Different-Phenotype (%) [5]: 31%
Population Mitotic Cells (%) [5]: 62%
Population Normal (%) [5]: 80%
Population Pyknosed Nuclei (%) [5]: 23%
Population Tubulin-Different-Phenotype (%) [5]: 78%
Total Cell Count [5]: 436
Population Apoptotic (%) [6]: 6%
Population Fragmented Nuclei (%) [6]: 7%
Population Healthy Nuclei (%) [6]: 82%
Population Hoechst High Intensity Objects (%) [6]: 5%
Population Membrane Permeable-Phenotype (%) [6]: 9%
Population Mitochondria Different-Phenotype (%) [6]: 20%
Population Mitotic Cells (%) [6]: 93%
Population Normal (%) [6]: 94%
Population Pyknosed Nuclei (%) [6]: 9%
Population Tubulin-Different-Phenotype (%) [6]: 87%
Total Cell Count [6]: 1343
Population Apoptotic (%) [7]: 19%
Population Fragmented Nuclei (%) [7]: 13%
Population Healthy Nuclei (%) [7]: 76%
Population Hoechst High Intensity Objects (%) [7]: 10%
Population Membrane Permeable-Phenotype (%) [7]: 15%
Population Mitochondria Different-Phenotype (%) [7]: 4%
Population Mitotic Cells (%) [7]: 80%
Population Normal (%) [7]: 89%
Population Pyknosed Nuclei (%) [7]: 9%
Population Tubulin-Different-Phenotype (%) [7]: 24%
Total Cell Count [7]: 608
Population Apoptotic (%) [8]: 10%
Population Fragmented Nuclei (%) [8]: 23%
Population Healthy Nuclei (%) [8]: 74%
Population Hoechst High Intensity Objects (%) [8]: 4%
Population Membrane Permeable-Phenotype (%) [8]: 11%
Population Mitochondria Different-Phenotype (%) [8]: 2%
Population Mitotic Cells (%) [8]: 90%
Population Normal (%) [8]: 95%
Population Pyknosed Nuclei (%) [8]: 2%
Population Tubulin-Different-Phenotype (%) [8]: 26%
Total Cell Count [8]: 3002

CN1CCC(=C2c3ccccc3CC(=O)c3sccc32)CC1.O=C(O)/C=C/C(=O)O [KETOTIFEN FUMARATE]
Population Apoptotic (%) [1]: 46%
Population Fragmented Nuclei (%) [1]: 10%
Population Healthy Nuclei (%) [1]: 37%
Population Hoechst High Intensity Objects (%) [1]: 13%
Population Membrane Permeable-Phenotype (%) [1]: 5%
Population Mitochondria Different-Phenotype (%) [1]: 73%
Population Mitotic Cells (%) [1]: 53%
Population Normal (%) [1]: 86%
Population Pyknosed Nuclei (%) [1]: 51%
Population Tubulin-Different-Phenotype (%) [1]: 40%
Total Cell Count [1]: 288
Population Apoptotic (%) [2]: 13%
Population Fragmented Nuclei (%) [2]: 4%
Population Healthy Nuclei (%) [2]: 40%
Population Hoechst High Intensity Objects (%) [2]: 4%
Population Membrane Permeable-Phenotype (%) [2]: 12%
Population Mitochondria Different-Phenotype (%) [2]: 17%
Population Mitotic Cells (%) [2]: 86%
Population Normal (%) [2]: 95%
Population Pyknosed Nuclei (%) [2]: 54%
Population Tubulin-Different-Phenotype (%) [2]: 28%
Total Cell Count [2]: 211
Population Apoptotic (%) [3]: 71%
Population Fragmented Nuclei (%) [3]: 11%
Population Healthy Nuclei (%) [3]: 28%
Population Hoechst High Intensity Objects (%) [3]: 10%
Population Membrane Permeable-Phenotype (%) [3]: 4%
Population Mitochondria Different-Phenotype (%) [3]: 98%
Population Mitotic Cells (%) [3]: 28%
Population Normal (%) [3]: 89%
Population Pyknosed Nuclei (%) [3]: 60%
Population Tubulin-Different-Phenotype (%) [3]: 97%
Total Cell Count [3]: 298
Population Apoptotic (%) [4]: 54%
Population Fragmented Nuclei (%) [4]: 7%
Population Healthy Nuclei (%) [4]: 22%
Population Hoechst High Intensity Objects (%) [4]: 5%
Population Membrane Permeable-Phenotype (%) [4]: 0%
Population Mitochondria Different-Phenotype (%) [4]: 100%
Population Mitotic Cells (%) [4]: 45%
Population Normal (%) [4]: 94%
Population Pyknosed Nuclei (%) [4]: 69%
Population Tubulin-Different-Phenotype (%) [4]: 100%
Total Cell Count [4]: 177
Population Apoptotic (%) [5]: 50%
Population Fragmented Nuclei (%) [5]: 12%
Population Healthy Nuclei (%) [5]: 42%
Population Hoechst High Intensity Objects (%) [5]: 8%
Population Membrane Permeable-Phenotype (%) [5]: 7%
Population Mitochondria Different-Phenotype (%) [5]: 67%
Population Mitotic Cells (%) [5]: 49%
Population Normal (%) [5]: 91%
Population Pyknosed Nuclei (%) [5]: 44%
Population Tubulin-Different-Phenotype (%) [5]: 49%
Total Cell Count [5]: 307
Population Apoptotic (%) [6]: 13%
Population Fragmented Nuclei (%) [6]: 3%
Population Healthy Nuclei (%) [6]: 55%
Population Hoechst High Intensity Objects (%) [6]: 2%
Population Membrane Permeable-Phenotype (%) [6]: 14%
Population Mitochondria Different-Phenotype (%) [6]: 20%
Population Mitotic Cells (%) [6]: 86%
Population Normal (%) [6]: 97%
Population Pyknosed Nuclei (%) [6]: 41%
Population Tubulin-Different-Phenotype (%) [6]: 48%
Total Cell Count [6]: 251
Population Apoptotic (%) [7]: 75%
Population Fragmented Nuclei (%) [7]: 12%
Population Healthy Nuclei (%) [7]: 32%
Population Hoechst High Intensity Objects (%) [7]: 11%
Population Membrane Permeable-Phenotype (%) [7]: 1%
Population Mitochondria Different-Phenotype (%) [7]: 97%
Population Mitotic Cells (%) [7]: 24%
Population Normal (%) [7]: 88%
Population Pyknosed Nuclei (%) [7]: 55%
Total Cell Count [7]: 313
Population Apoptotic (%) [8]: 74%
Population Fragmented Nuclei (%) [8]: 4%
Population Healthy Nuclei (%) [8]: 35%
Population Hoechst High Intensity Objects (%) [8]: 4%
Population Membrane Permeable-Phenotype (%) [8]: 3%
Population Mitochondria Different-Phenotype (%) [8]: 95%
Population Mitotic Cells (%) [8]: 25%
Population Normal (%) [8]: 95%
Population Pyknosed Nuclei (%) [8]: 59%
Population Tubulin-Different-Phenotype (%) [8]: 98%
Total Cell Count [8]: 180
Population Apoptotic (%) [9]: 35%
Population Fragmented Nuclei (%) [9]: 12%
Population Healthy Nuclei (%) [9]: 40%
Population Hoechst High Intensity Objects (%) [9]: 15%
Population Membrane Permeable-Phenotype (%) [9]: 7%
Population Mitochondria Different-Phenotype (%) [9]: 52%
Population Mitotic Cells (%) [9]: 64%
Population Normal (%) [9]: 84%
Population Pyknosed Nuclei (%) [9]: 46%
Population Tubulin-Different-Phenotype (%) [9]: 52%
Total Cell Count [9]: 369
Population Apoptotic (%) [10]: 16%
Population Fragmented Nuclei (%) [10]: 4%
Population Healthy Nuclei (%) [10]: 79%
Population Hoechst High Intensity Objects (%) [10]: 4%
Population Membrane Permeable-Phenotype (%) [10]: 10%
Population Mitochondria Different-Phenotype (%) [10]: 11%
Population Mitotic Cells (%) [10]: 83%
Population Normal (%) [10]: 95%
Population Pyknosed Nuclei (%) [10]: 16%
Population Tubulin-Different-Phenotype (%) [10]: 38%
Total Cell Count [10]: 468
Population Apoptotic (%) [11]: 71%
Population Fragmented Nuclei (%) [11]: 21%
Population Healthy Nuclei (%) [11]: 40%
Population Hoechst High Intensity Objects (%) [11]: 13%
Population Membrane Permeable-Phenotype (%) [11]: 2%
Population Mitochondria Different-Phenotype (%) [11]: 93%
Population Mitotic Cells (%) [11]: 28%
Population Normal (%) [11]: 86%
Population Pyknosed Nuclei (%) [11]: 38%
Population Tubulin-Different-Phenotype (%) [11]: 95%
Total Cell Count [11]: 362
Population Apoptotic (%) [12]: 72%
Population Fragmented Nuclei (%) [12]: 2%
Population Healthy Nuclei (%) [12]: 70%
Population Hoechst High Intensity Objects (%) [12]: 4%
Population Membrane Permeable-Phenotype (%) [12]: 5%
Population Mitochondria Different-Phenotype (%) [12]: 86%
Population Mitotic Cells (%) [12]: 27%
Population Normal (%) [12]: 95%
Population Pyknosed Nuclei (%) [12]: 26%
Population Tubulin-Different-Phenotype (%) [12]: 93%
Total Cell Count [12]: 215
